Calls of active or inactive are those of the source. The rule behind the calls is not given here.
Assays:
Prothrombin [1] = target: T1, Prothrombin (Homo sapiens, UniProt P00734); test: Inhibition of human thrombin using S-2366 as substrate preincubated for 300 seconds followed by substrate addition measured after 40 mins by spectrophotometric analysis
[2] = target: T2, Vitamin K-dependent protein C (Homo sapiens, UniProt P04070); test: Inhibition of human APC using S-2366 as substrate preincubated for 300 seconds followed by substrate addition measured after 40 mins by spectrophotometric analysis
Homo sapiens = species on record: Homo sapiens; test: Selectivity ratio of IC50 for human thrombin to IC50 for human APC
Prothrombin [3] = target: T1, Prothrombin; test: Competitive inhibition of human thrombin using S-2366 as substrate
Method in brief: (§1)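 Ki values were calculated from the IC50 values measured in the enzyme screening assays.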

[4] = Lipophilicity, log D of the compound at pH 7.4 by chromatographic method; assay type: physicochemical; conditions: buffer
[5] = target: T2, Vitamin K-dependent protein C; test: Competitive inhibition of human APC using S-2366 as substrate; method in brief: as §1
Coagulation factor XI [6] = target: T3, Coagulation factor XI (Homo sapiens, UniProt P03951); test: Competitive inhibition of human coagulation factor 11a using S-2366 as substrate; method in brief: as §1
Coagulation factor XI [7] = target: T3, Coagulation factor XI; test: Inhibition of human coagulation factor 11a using S-2366 as substrate preincubated for 300 seconds followed by substrate addition measured after 40 mins by spectrophotometric analysis
Plasma [8] = test: Antifibrinolytic activity in human citrated plasma assessed as prolongation of clot-lysis time at 101 uM by spectrophotometric analysis; assay type: functional, cell-free
Method in brief: (§2)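 Citrated plasma from healthy volunteers. Tissue plasminogen activator was added to start plasmin generation, and clot-lysis time was recorded with test compound present (n = 2).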

Coagulation factor X [9] = target: T4, Coagulation factor X (Homo sapiens, UniProt P00742); test: Competitive inhibition of human coagulation factor 10a using S-2765 as substrate; method in brief: as §1
Coagulation factor X [10] = target: T4, Coagulation factor X; test: Inhibition of human coagulation factor 10a using S-2765 as substrate preincubated for 300 seconds followed by substrate addition measured after 40 mins by spectrophotometric analysis
Coagulation factor VII [11] = target: T5, Coagulation factor VII (Homo sapiens, UniProt P08709); test: Competitive inhibition of human coagulation factor 7a using spectrozyme as substrate; method in brief: as §1
T5 sequence (P08709 whole entry): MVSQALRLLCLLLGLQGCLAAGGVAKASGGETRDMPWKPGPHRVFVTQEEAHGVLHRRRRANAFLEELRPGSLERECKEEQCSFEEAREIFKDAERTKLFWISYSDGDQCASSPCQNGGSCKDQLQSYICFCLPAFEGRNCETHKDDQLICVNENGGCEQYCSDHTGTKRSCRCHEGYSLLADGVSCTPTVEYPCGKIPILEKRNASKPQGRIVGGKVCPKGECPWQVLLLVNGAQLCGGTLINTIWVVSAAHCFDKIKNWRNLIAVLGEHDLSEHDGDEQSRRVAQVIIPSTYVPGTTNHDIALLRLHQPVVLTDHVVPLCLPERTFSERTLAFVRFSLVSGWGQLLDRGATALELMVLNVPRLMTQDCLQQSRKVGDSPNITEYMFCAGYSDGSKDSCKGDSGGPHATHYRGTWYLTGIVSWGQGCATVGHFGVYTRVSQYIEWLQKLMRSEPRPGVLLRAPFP

[12] = target: Coagulation factor IX (Homo sapiens) (UniProt P00740); test: Inhibition of coagulation factor 9a (unknown origin)-mediated hydrolysis of Z-D-Arg-Gly-Arg-pNA at 100 uM relative to control
Coagulation factor VII [13] = target: T5, Coagulation factor VII; test: Inhibition of human coagulation factor 7a using spectrozyme as substrate preincubated for 300 seconds followed by substrate addition measured after 40 mins by spectrophotometric analysis in presence of tissue factor
Plasma [14] = test: Antifibrinolytic activity in human citrated plasma assessed as prolongation of clot-lysis time at 28 uM by spectrophotometric analysis; assay type: functional, cell-free; method in brief: as §2

| Compound | IC50 (Prothrombin [1]) [µM] | IC50 [2] [µM] | Ratio IC50 (Homo sapiens) | Ki (Prothrombin [3]) [µM] | chromatographic logD [4] | Ki [5] [µM] | Ki (Coagulation factor XI [6]) [µM] | IC50 (Coagulation factor XI [7]) [µM] | Activity (Plasma [8]) | Ki (Coagulation factor X [9]) [µM] | IC50 (Coagulation factor X [10]) [µM] | Ki (Coagulation factor VII [11]) [µM] | inhibition [12] | IC50 (Coagulation factor VII [13]) [µM] | Activity (Plasma [14]) |
| --- | --- | --- | --- | --- | --- | --- | --- | --- | --- | --- | --- | --- | --- | --- | --- |
| N=C(N)c1ccc(CNC(=O)C(CCC2CCNCC2)NC(=O)[C@@H](NCC(=O)O)C2CCCCC2)cc1 (mixture of isomers) | > 44 | > 44 | 1 | – | – | – | – | – | – | – | – | – | – | – | – |
| N=C(N)c1ccc(CNC(=O)[C@H](Cc2cccc3ccccc23)NC(=O)[C@@H](CC2CCCCC2)NCC(=O)O)cc1 | 12 | 1.1 | 11 | 6 | 1.97 | 0.3 | – | – | – | – | – | – | – | – | – |
| N=C(N)c1ccc(CNC(=O)[C@@H](NC(=O)[C@@H](CC2CCCCC2)NCC(=O)O)C2CCNCC2)cc1 | 26 | 3.1 | 8.4 | 14 | – | 0.9 | > 19 | > 44 | – | – | – | – | – | – | – |
| N=C(N)c1ccc(CNC(=O)[C@H](CC2CCCN2)NC(=O)[C@@H](CC2CCCCC2)NCC(=O)O)cc1 (mixture of isomers) | 7 | 5.6 | 1.3 | 4 | – | 1.6 | – | – | – | – | – | – | – | – | – |
| N=C(N)c1ccc(CNC(=O)C(CCC2CCNCC2)NC(=O)[C@H](N)CC2CCCCC2)cc1 (mixture of isomers) | 28 | 3.1 | 8.9 | 15 | – | 0.9 | – | – | – | – | – | – | – | – | – |
| N=C(N)c1ccc(CNC(=O)[C@H](Cc2ccc3ccccc3c2)NC(=O)[C@@H](CC2CCCCC2)NCC(=O)O)cc1 | 5.2 | 0.98 | 5.3 | 3 | – | 0.3 | – | – | – | – | – | – | – | – | – |
| N=C(N)c1ccc(CNC(=O)C2(NC(=O)[C@H](NCC(=O)O)C3CCCCC3)Cc3ccccc3C2)cc1 | 36 | 1.7 | 21 | 19 | 0.93 | 0.5 | > 19 | > 44 | Active | 16 | 48 | 7 | 40% | 8.9 | – |
| N=C(N)c1ccc(CNC(=O)[C@H](Cc2ccc(N)cc2)NC(=O)[C@@H](CC2CCCCC2)NCC(=O)O)cc1 | 0.9 | 0.13 | 6.9 | 0.5 | – | 0.04 | 0.3 | 0.58 | – | > 15 | > 44 | – | – | – | – |
| N=C(N)NCCC[C@H](NC(=O)[C@@H](CC1CCCCC1)NCC(=O)O)C(=O)NCc1ccc(C(=N)N)cc1 | 1.3 | 0.47 | 2.8 | 1 | – | 0.1 | – | – | – | – | – | – | – | – | – |
| N=C(N)NCCC[C@H](NC(=O)[C@H](N)C1CCCCC1)C(=O)NCc1ccc(C(=N)N)cc1 | 1.9 | 1.6 | 1.2 | 1 | – | 0.5 | – | – | – | – | – | – | – | – | – |
| N=C(N)c1ccc(CNC(=O)[C@H](Cc2ccccc2)NC(=O)[C@@H](CC2CCCCC2)NCC(=O)O)cc1 | 6.1 | 0.67 | 9.1 | 3 | – | 0.2 | – | – | – | – | – | – | – | – | – |
| N=C(N)NCCC[C@H](NC(=O)[C@@H](CC1CCCCC1)NCCC(=O)O)C(=O)NCc1ccc(C(=N)N)cc1 | 5.2 | 2.8 | 1.8 | 3 | – | 0.8 | > 19 | > 44 | – | – | – | – | – | – | – |
| N=C(N)c1ccc(CNC(=O)C(CC2CCNCC2)NC(=O)[C@@H](CC2CCCCC2)NCC(=O)O)cc1 (mixture of isomers) | 12 | 1.3 | 9.1 | 6 | – | 0.4 | – | – | – | – | – | – | – | – | – |
| N=C(N)c1ccc(CNC(=O)C(CCC2CCNCC2)NC(=O)[C@@H](CC2CCCCC2)NCC(=O)O)cc1 (mixture of isomers) | 22 | 0.92 | 23 | 12 | < 0 | 0.3 | > 19 | > 44 | – | > 43 | > 130 | > 100 | inactive | > 133 | Active |
| N#Cc1ccc(CC(NC(=O)[C@@H](CC2CCCCC2)NCC(=O)O)C(=O)NCc2ccc(C(=N)N)cc2)cc1 (mixture of isomers) | 3.8 | 3.8 | 5.4 | 2 | – | 1.1 | – | – | – | – | – | – | – | – | – |
| N=C(N)c1ccc(CNC(=O)[C@H](Cc2ccc(O)cc2)NC(=O)[C@@H](CC2CCCCC2)NCC(=O)O)cc1 | 3.9 | 0.26 | 15 | 2 | 0.02 | 0.1 | 0.8 | 1.9 | – | 8 | 23 | – | – | – | – |
| N=C(N)c1ccc(CNC(=O)C(Cc2ccc(CN)cc2)NC(=O)[C@@H](CC2CCCCC2)NCC(=O)O)cc1 (mixture of isomers) | 3.7 | 1.1 | 3.3 | 2 | – | 0.3 | 19 | 43 | – | 14 | 42 | – | – | – | – |
| N=C(N)c1ccc(CNC(=O)[C@@H](CC2CCCN2)NC(=O)[C@@H](CC2CCCCC2)NCC(=O)O)cc1 (mixture of isomers) | > 44 | > 44 | 1 | – | – | – | – | – | – | – | – | – | – | – | – |
| N=C(N)c1ccc(CNC(=O)[C@@H]2CCN2C(=O)[C@H](NCC(=O)O)C2CCCCC2)cc1 | – | 1.3 | – | – | – | – | – | 20 | – | – | 21 | – | – | 3.3 | – |

— ChEMBL document CHEMBL3112440, “Design, synthesis, and SAR of a series of activated protein C (APC) inhibitors with selectivity against thrombin for the treatment of haemophilia” (Bioorg Med Chem Lett, 2014)
